Measured values of several laboratories.
Compare with care: the assays were run in different laboratories.
Target: Sodium-dependent serotonin transporter (SLC6A4, Homo sapiens, UniProt P31645)

| Structure (SMILES) | test | test system | setting | inhibition |
| --- | --- | --- | --- | --- |
| CN1CCN(CCCOc2ccc(=O)n(-c3ccc(Cl)c(Cl)c3)n2)CC1 | ligand displacement | – | 1 µM | 21.7% |
| O=C(c1ccc(Cl)cc1)N(Cc1ccccc1)C1CCCCC1 | cell-free assay | – | 10 µM | -7.1% |
| CCCNc1nc2ccccc2n1Cc1ccc(Cl)cc1 | ligand displacement | – | 10 µM | -8.27% |
| CCN(Cc1ccccc1C(F)(F)F)C(=O)C1CCN(S(=O)(=O)c2ccc3[nH]ncc3c2)CC1 | ligand displacement, radioligand | – | 10 µM | 2% |
| COc1cc(NC(C)=O)c(Cl)cc1C(=O)Nc1nccs1 | cell-free assay | – | 10 µM | -12.3% |
| N#Cc1cc(Cn2c(N3CCCC3)nc3ccccc32)ccc1F | ligand displacement | – | 10 µM | -16.9% |
| COc1ccc(-n2nc(OCCCN3CCCCC3)ccc2=O)cc1 | ligand displacement | – | 1 µM | 43.6% |
| CN(C)CCCN1c2ccccc2CCc2ccccc21 | transporter uptake, inhibitor, radiometric | COS-7 | 4 nM | 19.6% |
| CCN(CC)c1ccc(C2Nc3ccc(C(=O)c4ccccc4)cc3NC3=C2C(=O)CC(C)(C)C3)cc1 (stereo not shown) | ligand displacement, radioligand | – | 10 µM | 57% |
| O=C1N=C(N2CCCCN2)S/C1=C\c1ccc(F)cc1O | ligand displacement, radioligand | – | 10 µM | < 10% |
